Measured values published in ChEMBL document CHEMBL1142692, “Synthesis and biological evaluation of meperidine analogues at monoamine transporters” (J Med Chem, 2005).
Values joined by “and” are separate entries in the source; they are usually repeats but may differ in a detail not shown here. Equal values may be shown once.

System: not listed separately
Experiment: Ratio of binding affinity of mu-opioid receptor and dopamine taransporter
Conditions: not given

SMILES | Ratio
CN1CCC(C#N)(c2ccc(I)cc2)CC1 | 2.07

Target: Norepinephrine transporter (Rattus norvegicus) (UniProt Q9WTR4)
Experiment: Percent inhibition of [3H]nisoxetine binding to norepinephrine transporter at 10 uM
Conditions: not given

Chain of Norepinephrine transporter (Rattus norvegicus) (Q9WTR4 as listed by the source): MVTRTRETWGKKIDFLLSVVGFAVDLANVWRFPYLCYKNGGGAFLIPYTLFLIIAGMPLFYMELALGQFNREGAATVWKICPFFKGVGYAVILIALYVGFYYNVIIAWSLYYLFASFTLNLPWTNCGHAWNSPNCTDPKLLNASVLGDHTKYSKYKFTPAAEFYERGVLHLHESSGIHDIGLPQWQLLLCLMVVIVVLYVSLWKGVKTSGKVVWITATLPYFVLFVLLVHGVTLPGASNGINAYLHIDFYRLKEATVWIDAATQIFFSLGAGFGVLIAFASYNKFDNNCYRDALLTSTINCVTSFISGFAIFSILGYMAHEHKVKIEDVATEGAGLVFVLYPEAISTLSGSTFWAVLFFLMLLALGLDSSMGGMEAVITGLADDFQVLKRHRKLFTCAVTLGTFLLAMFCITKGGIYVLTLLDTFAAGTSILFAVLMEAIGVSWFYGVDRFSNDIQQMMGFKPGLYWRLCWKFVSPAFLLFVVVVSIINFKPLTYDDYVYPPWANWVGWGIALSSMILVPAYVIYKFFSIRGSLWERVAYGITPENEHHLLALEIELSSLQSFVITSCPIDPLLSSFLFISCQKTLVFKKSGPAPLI

SMILES | inhibition
CN1CCC(C#N)(c2ccc(Cl)cc2)CC1 | 106%
CCOC(=O)C1(c2ccc(F)cc2)CCN(C)CC1 | 71.9%
CN1CCC(C#N)(c2ccc3ccccc3c2)CC1 | 88.1%
CN1CCC(C#N)(c2ccc(Cl)c(Cl)c2)CC1 | 94.1%
CCOC(=O)C1(c2ccc(C)cc2)CCN(C)CC1 | 57.6%
Cc1ccc(C2(C#N)CCN(C)CC2)cc1 | 103%

Target: T1, Mu-type opioid receptor (Homo sapiens, UniProt P35372)
Experiment: Inhibition of [3H]DAMGO binding to mu-opioid receptor at 100 uM
Conditions: not given

T1 sequence (P35372 whole entry): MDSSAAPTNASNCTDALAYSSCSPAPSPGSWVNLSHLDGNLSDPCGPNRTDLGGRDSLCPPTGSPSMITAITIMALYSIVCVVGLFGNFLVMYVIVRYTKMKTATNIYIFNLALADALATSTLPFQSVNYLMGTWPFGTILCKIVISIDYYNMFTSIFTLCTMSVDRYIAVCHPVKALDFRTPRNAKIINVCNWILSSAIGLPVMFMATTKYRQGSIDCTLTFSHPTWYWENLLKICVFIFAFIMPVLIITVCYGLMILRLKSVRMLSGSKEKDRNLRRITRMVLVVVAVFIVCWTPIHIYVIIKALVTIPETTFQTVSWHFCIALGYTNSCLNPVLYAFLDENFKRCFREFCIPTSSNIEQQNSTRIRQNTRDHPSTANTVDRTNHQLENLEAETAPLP

SMILES | Ki
CN1CCC(C#N)(c2ccc(I)cc2)CC1 | 17.3 µM
CN1CCC(C#N)(c2ccc(Cl)cc2)CC1 | 36.8 µM
CN1CCC(C#N)(c2ccc3ccccc3c2)CC1 | 15.4 µM

Target: T2, Norepinephrine transporter (Rattus norvegicus, UniProt Q9WTR4)
Experiment: Inhibition of [3H]-nisoxetine binding to rat norepinephrine transporter
Conditions: not given
How it was run: (§1)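 Male Sprague-Dawley rat frontal cortex membranes in 50 mM Tris, 120 mM NaCl, 5 mM KCl, pH 7.4, 8 mg tissue per tube. Incubated with [3H]nisoxetine (final 0.5 nM) for 1 h on ice, then filtered. Desipramine defines nonspecific binding. Single-concentration values are % specific binding remaining at 10 µM. Mean ± SEM of three experiments in triplicate.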

T2 sequence (Q9WTR4 whole entry): as the sequence (Q9WTR4 as listed by the source) above

SMILES | Ki
CCOC(=O)C1(c2ccc(Cl)cc2)CCN(C)CC1 | 601 µM
CCOC(=O)C1(c2ccc(I)cc2)CCN(C)CC1 | 519 µM
CCOC(=O)C1(c2ccc3ccccc3c2)CCN(C)CC1 | 71.1 µM
CCOC(=O)C1(c2ccc(Cl)c(Cl)c2)CCN(C)CC1 | 74.5 µM

Target: T3, Sodium-dependent dopamine transporter (Rattus norvegicus, UniProt P23977)
Experiment: Inhibitory concentration against [3H]DA uptake in rat brain tissue
Assay type: functional, tissue-based
Conditions: not given
How it was run: (§2)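 Rat caudate-putamen chopped into 225 µm slices, suspended in oxygenated modified Krebs-HEPES buffer at 37 °C. Tissue preincubated 5 min with drug, then [3H]dopamine (final 15 nM) added for 5 min. Uptake stopped with ice-cold buffer and filtration; accumulated label extracted and counted by liquid scintillation. Specific uptake reported after subtracting filter binding. Single-concentration values are % inhibition at 100 µM.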

T3 sequence (P23977 whole entry): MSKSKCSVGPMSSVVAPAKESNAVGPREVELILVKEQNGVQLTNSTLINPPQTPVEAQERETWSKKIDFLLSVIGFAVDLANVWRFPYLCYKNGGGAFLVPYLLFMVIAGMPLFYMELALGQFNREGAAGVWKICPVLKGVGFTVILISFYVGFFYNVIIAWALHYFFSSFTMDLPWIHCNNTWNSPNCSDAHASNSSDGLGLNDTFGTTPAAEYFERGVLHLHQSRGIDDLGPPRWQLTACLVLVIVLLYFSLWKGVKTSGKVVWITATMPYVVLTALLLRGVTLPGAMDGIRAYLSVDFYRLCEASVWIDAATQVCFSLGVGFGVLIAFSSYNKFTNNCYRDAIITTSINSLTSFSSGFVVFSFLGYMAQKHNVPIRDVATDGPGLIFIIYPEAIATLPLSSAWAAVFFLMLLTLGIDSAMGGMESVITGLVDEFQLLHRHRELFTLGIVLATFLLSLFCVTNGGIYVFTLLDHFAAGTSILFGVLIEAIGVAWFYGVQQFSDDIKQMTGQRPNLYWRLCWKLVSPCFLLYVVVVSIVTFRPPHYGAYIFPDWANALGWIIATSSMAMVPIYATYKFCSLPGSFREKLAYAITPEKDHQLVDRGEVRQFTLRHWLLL

SMILES | IC50
CCOC(=O)C1(c2ccc(I)cc2)CCN(C)CC1 | 11.1 µM
CCOC(=O)C1(c2ccc3ccccc3c2)CCN(C)CC1 | 3.19 µM and 11.6 µM
CCOC(=O)C1(c2ccc(Cl)c(Cl)c2)CCN(C)CC1 | 6.01 µM and 1.4 µM
CCOC(=O)C1(c2ccc(C)cc2)CCN(C)CC1 | 76.2 µM

Target: T4, Monoamine transporters; serotonin & dopamine (Homo sapiens) (UniProt P31645+Q01959)
Experiment: Ratio of binding affinity of dopamine and Serotonin transporters
Assay type: protein assay
Conditions: not given
How it was run: (§3)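 Ratio of Ki values, DAT/SERT. DAT Ki from [3H]WIN 35,428 (1.5 nM) competition in rat caudate-putamen membranes on ice, 1 h. SERT Ki from [3H]paroxetine (0.2 nM) binding to rat midbrain membranes, 90 min at room temperature, with 1 µM citalopram defining nonspecific binding.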

T4 sequence (P31645 whole entry, looked up): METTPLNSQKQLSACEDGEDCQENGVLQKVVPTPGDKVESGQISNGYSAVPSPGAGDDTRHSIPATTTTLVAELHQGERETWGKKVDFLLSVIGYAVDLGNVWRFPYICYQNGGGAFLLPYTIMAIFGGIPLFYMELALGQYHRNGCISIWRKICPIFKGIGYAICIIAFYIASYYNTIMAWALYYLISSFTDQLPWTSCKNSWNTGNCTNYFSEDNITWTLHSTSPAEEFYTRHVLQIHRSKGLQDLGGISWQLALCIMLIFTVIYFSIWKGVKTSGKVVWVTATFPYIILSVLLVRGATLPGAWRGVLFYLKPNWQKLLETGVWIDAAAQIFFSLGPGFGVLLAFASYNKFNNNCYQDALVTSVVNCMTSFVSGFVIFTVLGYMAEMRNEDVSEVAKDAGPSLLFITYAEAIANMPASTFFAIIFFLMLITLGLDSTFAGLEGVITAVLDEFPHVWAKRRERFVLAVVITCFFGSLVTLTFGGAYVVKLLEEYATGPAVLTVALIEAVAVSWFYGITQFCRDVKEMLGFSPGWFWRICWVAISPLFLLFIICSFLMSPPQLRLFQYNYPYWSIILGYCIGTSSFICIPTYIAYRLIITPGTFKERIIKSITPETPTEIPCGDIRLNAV
T4 sequence (Q01959 whole entry, looked up): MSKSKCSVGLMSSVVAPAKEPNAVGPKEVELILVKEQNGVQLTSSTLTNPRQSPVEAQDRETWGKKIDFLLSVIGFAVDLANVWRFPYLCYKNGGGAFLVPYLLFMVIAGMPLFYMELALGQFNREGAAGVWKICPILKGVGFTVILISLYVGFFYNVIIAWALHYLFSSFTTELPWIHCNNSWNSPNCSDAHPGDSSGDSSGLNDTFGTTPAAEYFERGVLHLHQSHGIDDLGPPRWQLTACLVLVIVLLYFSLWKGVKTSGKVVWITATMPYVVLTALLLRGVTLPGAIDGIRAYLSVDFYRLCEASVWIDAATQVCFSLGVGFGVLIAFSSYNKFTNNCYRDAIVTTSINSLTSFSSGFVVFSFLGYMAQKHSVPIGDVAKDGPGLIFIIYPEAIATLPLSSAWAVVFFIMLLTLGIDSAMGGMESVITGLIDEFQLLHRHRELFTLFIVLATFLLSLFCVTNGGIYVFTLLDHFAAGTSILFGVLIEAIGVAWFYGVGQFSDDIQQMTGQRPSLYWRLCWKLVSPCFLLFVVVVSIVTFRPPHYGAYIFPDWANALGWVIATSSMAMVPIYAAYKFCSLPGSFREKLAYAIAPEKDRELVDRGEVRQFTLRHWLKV

SMILES | Ratio
CCOC(=O)C1(c2ccc(F)cc2)CCN(C)CC1 | 34.7

Target: T1, Mu-type opioid receptor
Experiment: Inhibition of [3H]DAMGO binding to mu-opioid receptor
Conditions: not given

SMILES | Ki
CCOC(=O)C1(c2ccc(Cl)cc2)CCN(C)CC1 | 4.41 µM
CCOC(=O)C1(c2ccc(I)cc2)CCN(C)CC1 | 2.35 µM
CCOC(=O)C1(c2ccc3ccccc3c2)CCN(C)CC1 | 2.03 µM
CCOC(=O)C1(c2ccc(Cl)c(Cl)c2)CCN(C)CC1 | 2.04 µM
CN1CCC(C#N)(c2ccc(Cl)c(Cl)c2)CC1 | 40 µM
CCOC(=O)C1(c2ccc(C)cc2)CCN(C)CC1 | 2.67 µM
Cc1ccc(C2(C#N)CCN(C)CC2)cc1 | 40.6 µM

System: not listed separately
Experiment: Ratio of binding affinity of mu-opioid receptor and dopamine transporter
Conditions: not given

SMILES | Ratio
CCOC(=O)C1(c2ccc(Cl)cc2)CCN(C)CC1 | 1.08
CCOC(=O)C1(c2ccc3ccccc3c2)CCN(C)CC1 | 1.78
CN1CCC(C#N)(c2ccc(Cl)cc2)CC1 | 1.67
CN1CCC(C#N)(c2ccc3ccccc3c2)CC1 | 6.53
CCOC(=O)C1(c2ccc(Cl)c(Cl)c2)CCN(C)CC1 | 16.3
CCOC(=O)C1(c2ccc(C)cc2)CCN(C)CC1 | 0.22
Cc1ccc(C2(C#N)CCN(C)CC2)cc1 | 0.97

Target: Sodium-dependent dopamine transporter (Rattus norvegicus) (UniProt P23977)
Experiment: Percent inhibition of [3H]DA uptake in rat brain tissue at 100 uM
Assay type: functional, tissue-based
Conditions: not given
How it was run: as §2

Chain of Sodium-dependent dopamine transporter (Rattus norvegicus) (P23977 whole entry): as the sequence (P23977 whole entry) above

SMILES | inhibition
CN1CCC(C#N)(c2ccc(F)cc2)CC1 | 8%
CN1CCC(C#N)(c2ccc(Cl)cc2)CC1 | 36%

Target: Sodium-dependent dopamine transporter (Rattus norvegicus) (UniProt P23977)
Conditions: Brain, 100 uM

SMILES | inhibition
Cc1ccc(C2(C#N)CCN(C)CC2)cc1 | 46%

Target: Sodium-dependent dopamine transporter (Rattus norvegicus) (UniProt P23977)
Conditions: Brain, 100 uM
Remark: another data set of the same source

SMILES | inhibition
Cc1ccc(C2(C#N)CCN(C)CC2)cc1 | 22%

Target: Sodium-dependent dopamine transporter (Rattus norvegicus) (UniProt P23977)
Experiment: Percent inhibition of [3H]WIN-35428 binding to rat Dopamine transporter at 100 uM
Conditions: not given
How it was run: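 Male Sprague-Dawley rat caudate-putamen membranes in modified Krebs-HEPES buffer, pH 7.4. Drug preincubated 5 min, then [3H]WIN 35,428 (final 1.5 nM) added for 1 h on ice, followed by filtration. Value is % inhibition at 100 µM.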

SMILES | inhibition
CN1CCC(C#N)(c2ccc(F)cc2)CC1 | 45%

Target: T1, Mu-type opioid receptor
Experiment: Percent inhibition of [3H]DAMGO binding to rat brain mu-opioid receptor at 100 uM
Conditions: target entry is the homologue from another species

SMILES | inhibition
CN1CCC(C#N)(c2ccc(F)cc2)CC1 | 15%
CN1CCC(C#N)(c2ccc(I)cc2)CC1 | 61%
CN1CCC(C#N)(c2ccc(Cl)cc2)CC1 | 51%
CN1CCC(C#N)(c2ccc3ccccc3c2)CC1 | 61%
CN1CCC(C#N)(c2ccc(Cl)c(Cl)c2)CC1 | 46%

System: not listed separately
Experiment: Ratio of binding affinity for mu-opioid receptor and dopamine transporter
Conditions: not given

SMILES | Ratio
CN1CCC(C#N)(c2ccc(Cl)c(Cl)c2)CC1 | 15

Target: T4, Monoamine transporters; serotonin & dopamine (Homo sapiens)
Experiment: Ratio of binding affinity of dopamine and serotonin transporters
Assay type: protein assay
Conditions: not given
How it was run: as §3

SMILES | Ratio
CCOC(=O)C1(c2ccc(Cl)cc2)CCN(C)CC1 | 14.8
CCOC(=O)C1(c2ccc3ccccc3c2)CCN(C)CC1 | 158
CN1CCC(C#N)(c2ccc(I)cc2)CC1 | 19.4
CN1CCC(C#N)(c2ccc(Cl)cc2)CC1 | 4.31
CN1CCC(C#N)(c2ccc3ccccc3c2)CC1 | 18.9
CCOC(=O)C1(c2ccc(Cl)c(Cl)c2)CCN(C)CC1 | 6.68
CCOC(=O)C1(c2ccc(C)cc2)CCN(C)CC1 | 7.69
Cc1ccc(C2(C#N)CCN(C)CC2)cc1 | 3.05

Target: T4, Monoamine transporters; serotonin & dopamine (Homo sapiens)
Experiment: Ratio of binding affinity for dopamine and serotonin transporters
Assay type: protein assay
Conditions: not given
How it was run: as §3

SMILES | Ratio
CN1CCC(C#N)(c2ccc(Cl)c(Cl)c2)CC1 | 3.32

Target: T2, Norepinephrine transporter
Experiment: Inhibition of [3H]nisoxetine binding to rat norepinephrine transporter at 10 uM
Conditions: not given
How it was run: as §1

SMILES | Ki
CN1CCC(C#N)(c2ccc(F)cc2)CC1 | 101 µM

Target: T1, Mu-type opioid receptor
Experiment: Inhibition of [3H]-DAMGO binding to mu opioid receptor at 10 uM
Conditions: not given

SMILES | inhibition
CN1CCC(C#N)(c2ccc(I)cc2)CC1 | 93.6%

Target: T3, Sodium-dependent dopamine transporter
Experiment: Inhibitory concentration against [3H]dopamine uptake in rat brain tissue
Assay type: functional, tissue-based
Conditions: not given
How it was run: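 Rat caudate-putamen chopped into 225 µm slices, suspended in Krebs-HEPES buffer pregassed with 95% O2/5% CO2 at 37 °C. Tissue preincubated 5 min with or without drug (highest 100 µM), then [3H]dopamine (15 nM final) added for 5 min. Stopped with ice-cold buffer and filtration; accumulated label extracted and counted by scintillation; filter binding subtracted. Three experiments in triplicate.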

SMILES | IC50
CN1CCC(C#N)(c2ccc(I)cc2)CC1 | 36.7 µM

Target: T3, Sodium-dependent dopamine transporter
Experiment: Inhibition of [3H]-DA uptake in rat brain
Assay type: functional, tissue-based
Conditions: not given
How it was run: as §2

SMILES | IC50
CCOC(=O)C1(c2ccc(Cl)cc2)CCN(C)CC1 | 26.9 µM
CN1CCC(C#N)(c2ccc(Cl)c(Cl)c2)CC1 | 11.1 µM

Target: Sodium-dependent dopamine transporter (Rattus norvegicus) (UniProt P23977)
Experiment: Percent inhibition of [3H]dopamine uptake in rat brain tissue at 100 uM
Assay type: functional, tissue-based
Conditions: not given
How it was run: as §2

SMILES | inhibition
CCOC(=O)C1(c2ccc3ccccc3c2)CCN(C)CC1 | 16%
CCOC(=O)C1(c2ccc(F)cc2)CCN(C)CC1 | 47%
CN1CCC(C#N)(c2ccc3ccccc3c2)CC1 | 11%
CCOC(=O)C1(c2ccc(Cl)c(Cl)c2)CCN(C)CC1 | 22%

Target: T1, Mu-type opioid receptor
Experiment: Inhibition of [3H]-DAMGO binding to mu-opioid receptor
Conditions: not given

SMILES | Ratio
CCOC(=O)C1(c2ccc(F)cc2)CCN(C)CC1 | 0.14

System: not listed separately
Experiment: Ratio of binding affinity of mu-opioid receptor and Serotonin transporter
Conditions: not given

SMILES | Ratio
CCOC(=O)C1(c2ccc(F)cc2)CCN(C)CC1 | 4.77

System: not listed separately
Experiment: Ratio of binding affinity of mu-opioid receptor and serotonin transporter
Conditions: not given

SMILES | Ratio
CCOC(=O)C1(c2ccc(Cl)cc2)CCN(C)CC1 | 15.9
CCOC(=O)C1(c2ccc(I)cc2)CCN(C)CC1 | 111
CCOC(=O)C1(c2ccc3ccccc3c2)CCN(C)CC1 | 282
CN1CCC(C#N)(c2ccc(I)cc2)CC1 | 40.2
CN1CCC(C#N)(c2ccc(Cl)cc2)CC1 | 0.18
CN1CCC(C#N)(c2ccc3ccccc3c2)CC1 | 123
CCOC(=O)C1(c2ccc(Cl)c(Cl)c2)CCN(C)CC1 | 109
CN1CCC(C#N)(c2ccc(Cl)c(Cl)c2)CC1 | 49.7
CCOC(=O)C1(c2ccc(C)cc2)CCN(C)CC1 | 1.66
Cc1ccc(C2(C#N)CCN(C)CC2)cc1 | 2.96
